Key:
[1] = target: Casein kinase I isoform gamma-1 (Homo sapiens) (UniProt Q9HCP0); test: Inhibition of recombinant human CK1gamma1 (25 to 355 residues) assessed as residual activity at 1 uM using KRRRALS(p)VASLPGL as substrate measured after 40 mins in presence of [gamma33P]ATP by radiometric scintillation counting method relative to control
Method in brief: (§1)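 Commercial radiometric panel of 50 kinases. Each recombinant human kinase was tested at a single compound concentration of 1 μM. ATP was set within 15 μM of the apparent Km for ATP for each kinase. Residual activity is relative to control and is the mean of two independent experiments.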

[2] = target: Calcium/calmodulin-dependent protein kinase kinase 2 (Homo sapiens) (UniProt Q96RR4); test: Inhibition of human full length CAMKK2 assessed as residual activity at 1 uM using calmodulin as substrate incubated for 40 mins in presence of [gamma 33P]-ATP by radiometric scintillation counting assay relative to control; method in brief: as §1
[3] = target: Tyrosine-protein kinase ABL1 (Homo sapiens) (UniProt P00519); test: Inhibition of human recombinant ABL (27 to end residues) assessed as residual activity at 1 uM using EAIYAAPFAKKK as substrate incubated for 40 mins in presence of [gamma33P-ATP] by radiometric scintillation counting analysis; method in brief: as §1
[4] = target: MAP kinase-activated protein kinase 5 (Homo sapiens) (UniProt Q8IW41); test: Inhibition of human full length PRAK assessed as residual activity at 1 uM using KKLRRTLSVA as substrate incubated for 40 mins in presence of [gamma 33P]-ATP by radiometric scintillation counting assay relative to control; method in brief: as §1
[5] = target: Glycogen synthase kinase-3 beta (Homo sapiens) (UniProt P49841); test: Inhibition of human GSK3beta (2 to end residues) assessed as residual activity using YRRAAVPPSPSLSRHSSPHQS(p) EDEEE as substrate at 1 uM incubated for 40 mins in presence of [gamma 33P]-ATP by radiometric scintillation counting assay relative to control; method in brief: as §1
[6] = target: Serine/threonine-protein kinase Nek6 (Homo sapiens) (UniProt Q9HC98); test: Inhibition of human NEK6 (2 to end residues) assessed as residual activity at 1 uM using FLAKSFGSPNRAYKK as substrate incubated for 40 mins in presence of [gamma 33P]-ATP by radiometric scintillation counting assay relative to control; method in brief: as §1
[7] = target: Serine/threonine-protein kinase pim-1 (Homo sapiens) (UniProt P11309); test: Inhibition of human full length recombinant Pim1 assessed as residual activity at 1 uM using KKRNRTLTV as substrate incubated for 40 mins in presence of [gamma 33P]-ATP by radiometric scintillation counting assay relative to control; method in brief: as §1
[8] = target: Inhibitor of nuclear factor kappa-B kinase subunit beta (Homo sapiens) (UniProt O14920); test: Inhibition of recombinant human full length IKKbeta assessed as residual activity at 1 uM using peptide as substrate incubated for 40 mins in presence of [gamma 33P]-ATP by radiometric scintillation counting assay relative to control
Method in brief: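 Eurofins KinaseProfiler radiometric panel, compound at 1 μM, ATP at 10 μM or within 15 μM of apparent Km. For Nek1 (1−505): 8 mM MOPS pH 7.0, 0.2 mM EDTA, 250 μM peptide, 10 mM Mg acetate, [γ-33P]-ATP, 40 min at room temperature. Stopped with 0.5% phosphoric acid, filtermat spotting, scintillation counting. Mean of two independent experiments.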

[9] = target: Protein kinase C alpha type (Homo sapiens) (UniProt P17252); test: Inhibition of recombinant human full length PKCalpha assessed as residual activity at 1 uM using histone H1 as substrate measured after 40 mins in presence of [gamma33P]ATP by radiometric scintillation counting method relative to control; method in brief: as §1
[10] = system: Tyrosine-protein kinase ABL1 (Homo sapiens), P00519 [Q252H]; test: Inhibition of human Abl Q252H mutant (27 to end residues) assessed as residual activity at 1 uM using EAIYAAPFAKKK as substrate incubated for 40 mins in presence of [gamma 33P]-ATP by radiometric scintillation counting assay relative to control; method in brief: as §1
[11] = system: RAF proto-oncogene serine/threonine-protein kinase (Homo sapiens), P04049 [Y340D,Y341D]; test: Inhibition of human c-Raf (Raf-1) Y340D/Y341D mutant (306 to end) as residual activity at 1 uM using inactive MEK1 as substrate incubated for 40 mins in presence of [gamma 33P]-ATP by radiometric scintillation counting assay relative to control; method in brief: as §1

Calcium/calmodulin-dependent protein kinase kinase 2 (Homo sapiens), sequence (Q96RR4 2-588 limits assumed): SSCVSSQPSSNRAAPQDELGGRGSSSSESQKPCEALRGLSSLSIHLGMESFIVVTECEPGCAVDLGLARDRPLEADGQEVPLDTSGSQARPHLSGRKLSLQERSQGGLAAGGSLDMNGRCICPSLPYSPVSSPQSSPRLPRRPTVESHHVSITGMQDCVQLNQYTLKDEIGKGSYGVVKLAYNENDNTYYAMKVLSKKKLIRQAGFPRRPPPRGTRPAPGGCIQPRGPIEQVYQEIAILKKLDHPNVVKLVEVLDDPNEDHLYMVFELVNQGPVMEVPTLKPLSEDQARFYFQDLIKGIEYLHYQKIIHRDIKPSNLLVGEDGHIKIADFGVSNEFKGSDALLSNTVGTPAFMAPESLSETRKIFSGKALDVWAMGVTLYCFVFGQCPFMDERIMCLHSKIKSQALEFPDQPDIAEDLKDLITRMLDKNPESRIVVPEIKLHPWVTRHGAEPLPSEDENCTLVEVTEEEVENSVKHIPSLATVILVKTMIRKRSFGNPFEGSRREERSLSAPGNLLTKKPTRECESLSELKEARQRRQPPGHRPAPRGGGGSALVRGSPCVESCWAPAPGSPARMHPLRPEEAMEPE
Serine/threonine-protein kinase pim-1 (Homo sapiens), sequence (P11309 whole entry, looked up): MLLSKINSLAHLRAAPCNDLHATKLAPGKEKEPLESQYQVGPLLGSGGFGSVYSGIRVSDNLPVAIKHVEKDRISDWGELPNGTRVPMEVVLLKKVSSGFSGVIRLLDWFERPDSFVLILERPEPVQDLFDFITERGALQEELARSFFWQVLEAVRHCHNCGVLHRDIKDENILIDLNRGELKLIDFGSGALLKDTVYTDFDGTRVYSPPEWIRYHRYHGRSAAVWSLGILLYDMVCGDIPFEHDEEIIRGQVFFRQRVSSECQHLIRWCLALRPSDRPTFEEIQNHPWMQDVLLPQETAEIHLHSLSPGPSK
Casein kinase I isoform gamma-1 (Homo sapiens), sequence (Q9HCP0 whole entry, looked up, the tested form may be a part, canonical isoform): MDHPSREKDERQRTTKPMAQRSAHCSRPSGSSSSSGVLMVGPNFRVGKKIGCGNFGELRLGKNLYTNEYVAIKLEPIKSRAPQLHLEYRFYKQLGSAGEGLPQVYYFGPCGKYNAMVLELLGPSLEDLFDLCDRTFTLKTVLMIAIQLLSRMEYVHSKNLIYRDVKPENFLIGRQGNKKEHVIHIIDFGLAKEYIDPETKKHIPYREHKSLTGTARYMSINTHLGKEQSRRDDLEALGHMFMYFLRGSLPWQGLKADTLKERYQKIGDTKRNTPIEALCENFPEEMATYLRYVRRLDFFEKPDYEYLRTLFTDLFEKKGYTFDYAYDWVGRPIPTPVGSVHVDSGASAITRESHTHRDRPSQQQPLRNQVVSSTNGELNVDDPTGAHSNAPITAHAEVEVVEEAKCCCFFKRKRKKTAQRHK
Serine/threonine-protein kinase Nek6 (Homo sapiens), sequence (Q9HC98 whole entry): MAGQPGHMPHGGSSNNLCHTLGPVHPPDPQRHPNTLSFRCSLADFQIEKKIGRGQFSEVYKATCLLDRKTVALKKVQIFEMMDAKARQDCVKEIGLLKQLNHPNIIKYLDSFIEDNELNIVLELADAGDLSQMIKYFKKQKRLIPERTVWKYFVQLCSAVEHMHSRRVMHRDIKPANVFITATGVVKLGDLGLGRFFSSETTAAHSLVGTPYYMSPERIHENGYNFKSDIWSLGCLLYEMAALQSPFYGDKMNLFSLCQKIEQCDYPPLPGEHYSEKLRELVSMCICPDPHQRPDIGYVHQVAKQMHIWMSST
Glycogen synthase kinase-3 beta (Homo sapiens), sequence (P49841 whole entry, looked up): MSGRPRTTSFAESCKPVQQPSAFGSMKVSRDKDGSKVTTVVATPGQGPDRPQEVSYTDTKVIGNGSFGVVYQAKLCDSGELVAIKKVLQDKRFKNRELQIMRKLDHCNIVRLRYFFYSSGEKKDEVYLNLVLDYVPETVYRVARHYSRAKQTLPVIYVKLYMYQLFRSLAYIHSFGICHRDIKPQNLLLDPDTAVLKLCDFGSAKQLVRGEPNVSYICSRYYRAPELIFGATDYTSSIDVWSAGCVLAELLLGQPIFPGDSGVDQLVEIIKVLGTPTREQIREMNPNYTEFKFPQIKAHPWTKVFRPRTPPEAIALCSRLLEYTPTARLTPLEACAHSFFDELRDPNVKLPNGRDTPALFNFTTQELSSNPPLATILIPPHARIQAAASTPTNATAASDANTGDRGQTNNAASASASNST
MAP kinase-activated protein kinase 5 (Homo sapiens), sequence (Q8IW41 whole entry): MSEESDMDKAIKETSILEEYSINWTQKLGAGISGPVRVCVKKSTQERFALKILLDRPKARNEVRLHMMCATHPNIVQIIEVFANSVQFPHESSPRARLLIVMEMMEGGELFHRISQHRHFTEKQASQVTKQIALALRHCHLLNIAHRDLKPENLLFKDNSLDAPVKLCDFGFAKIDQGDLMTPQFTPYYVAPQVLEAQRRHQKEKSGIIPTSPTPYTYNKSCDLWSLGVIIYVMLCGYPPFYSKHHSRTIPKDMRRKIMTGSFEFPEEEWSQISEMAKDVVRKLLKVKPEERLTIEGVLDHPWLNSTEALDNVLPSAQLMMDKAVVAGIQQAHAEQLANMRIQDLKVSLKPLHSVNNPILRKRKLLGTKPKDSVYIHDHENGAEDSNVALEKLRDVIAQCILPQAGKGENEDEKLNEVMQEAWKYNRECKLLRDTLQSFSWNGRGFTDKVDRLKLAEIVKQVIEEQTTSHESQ
Inhibitor of nuclear factor kappa-B kinase subunit beta (Homo sapiens), sequence (O14920 whole entry): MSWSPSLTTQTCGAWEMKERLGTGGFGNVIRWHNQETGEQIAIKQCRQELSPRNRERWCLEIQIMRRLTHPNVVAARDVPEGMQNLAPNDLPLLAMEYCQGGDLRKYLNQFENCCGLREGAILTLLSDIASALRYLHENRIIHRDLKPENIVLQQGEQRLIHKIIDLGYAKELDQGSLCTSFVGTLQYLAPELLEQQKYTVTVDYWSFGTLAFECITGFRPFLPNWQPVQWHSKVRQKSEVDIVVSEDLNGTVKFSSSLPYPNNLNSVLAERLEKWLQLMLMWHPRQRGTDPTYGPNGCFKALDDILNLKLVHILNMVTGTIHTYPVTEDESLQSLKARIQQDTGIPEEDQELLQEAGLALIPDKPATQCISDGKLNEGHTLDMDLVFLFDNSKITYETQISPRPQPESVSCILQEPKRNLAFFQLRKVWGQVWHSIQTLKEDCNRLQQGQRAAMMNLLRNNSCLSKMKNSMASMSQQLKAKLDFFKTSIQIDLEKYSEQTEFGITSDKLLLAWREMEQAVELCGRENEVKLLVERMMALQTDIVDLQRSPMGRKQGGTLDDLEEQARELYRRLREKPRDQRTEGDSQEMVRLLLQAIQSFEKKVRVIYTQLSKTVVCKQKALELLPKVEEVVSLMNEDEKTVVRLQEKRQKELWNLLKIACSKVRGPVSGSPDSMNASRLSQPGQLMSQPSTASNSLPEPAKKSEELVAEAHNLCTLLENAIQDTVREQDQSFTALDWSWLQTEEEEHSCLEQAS

How did the Activity [1] turn out when `O=S(=O)(N[C@@H](CO)Cc1c[nH]c2ccccc12)c1ccc(-c2ccnc3[nH]ccc23)cc1` was run?
The Activity was greater than 75%.

What about the Activity [2] of the same compound?
The Activity was greater than 75%.

What about the Activity [3] of the same compound?
Its Activity is greater than 75%.

What about the Activity [4] of the same compound?
Its Activity is greater than 75%.

What about the Activity [5] of the same compound?
Its Activity is greater than 75%.

What about the Activity [6] of the same compound?
The Activity was greater than 75%.

What about the Activity [7] of the same compound?
Its Activity is greater than 75%.

What about the Activity [8] of the same compound?
Its Activity is 36.1%.

What about the Activity [9] of the same compound?
Its Activity is greater than 75%.

What about the Activity [10] of the same compound?
The Activity was greater than 75%.

And the Activity [11]?
Its Activity is greater than 75%.
